# Assay results as given in ChEMBL document CHEMBL1821706, “Unprecedented citrinin trimer tricitinol B functions as a novel topoisomerase IIα inhibitor” (J Med Chem, 2011).
# Calls of active or inactive are those of the source. The rule behind the calls is not given here.
# Legend:
# MCF7 [1] = assay: Selectivity ratio of IC50 for human HMEC cells to IC50 for MCF7 cells
# HMEC [2] = assay: Selectivity ratio of IC50 for human HMEC cells to IC50 for 786-O cells
# KB = assay: Drug resistance index, ratio of IC50 for vincristine-resistant human KB cells to IC50 for human KB cells; format: functional
# [3] = biological target: DNA topoisomerase 2-alpha (Homo sapiens) (UniProt P11388); assay: Inhibition of human topoisomerase 2alpha-mediated prestrand-passage DNA religation after 6 mins by agarose gel electrophoresis
# Chain of DNA topoisomerase 2-alpha (Homo sapiens) (P11388 whole entry): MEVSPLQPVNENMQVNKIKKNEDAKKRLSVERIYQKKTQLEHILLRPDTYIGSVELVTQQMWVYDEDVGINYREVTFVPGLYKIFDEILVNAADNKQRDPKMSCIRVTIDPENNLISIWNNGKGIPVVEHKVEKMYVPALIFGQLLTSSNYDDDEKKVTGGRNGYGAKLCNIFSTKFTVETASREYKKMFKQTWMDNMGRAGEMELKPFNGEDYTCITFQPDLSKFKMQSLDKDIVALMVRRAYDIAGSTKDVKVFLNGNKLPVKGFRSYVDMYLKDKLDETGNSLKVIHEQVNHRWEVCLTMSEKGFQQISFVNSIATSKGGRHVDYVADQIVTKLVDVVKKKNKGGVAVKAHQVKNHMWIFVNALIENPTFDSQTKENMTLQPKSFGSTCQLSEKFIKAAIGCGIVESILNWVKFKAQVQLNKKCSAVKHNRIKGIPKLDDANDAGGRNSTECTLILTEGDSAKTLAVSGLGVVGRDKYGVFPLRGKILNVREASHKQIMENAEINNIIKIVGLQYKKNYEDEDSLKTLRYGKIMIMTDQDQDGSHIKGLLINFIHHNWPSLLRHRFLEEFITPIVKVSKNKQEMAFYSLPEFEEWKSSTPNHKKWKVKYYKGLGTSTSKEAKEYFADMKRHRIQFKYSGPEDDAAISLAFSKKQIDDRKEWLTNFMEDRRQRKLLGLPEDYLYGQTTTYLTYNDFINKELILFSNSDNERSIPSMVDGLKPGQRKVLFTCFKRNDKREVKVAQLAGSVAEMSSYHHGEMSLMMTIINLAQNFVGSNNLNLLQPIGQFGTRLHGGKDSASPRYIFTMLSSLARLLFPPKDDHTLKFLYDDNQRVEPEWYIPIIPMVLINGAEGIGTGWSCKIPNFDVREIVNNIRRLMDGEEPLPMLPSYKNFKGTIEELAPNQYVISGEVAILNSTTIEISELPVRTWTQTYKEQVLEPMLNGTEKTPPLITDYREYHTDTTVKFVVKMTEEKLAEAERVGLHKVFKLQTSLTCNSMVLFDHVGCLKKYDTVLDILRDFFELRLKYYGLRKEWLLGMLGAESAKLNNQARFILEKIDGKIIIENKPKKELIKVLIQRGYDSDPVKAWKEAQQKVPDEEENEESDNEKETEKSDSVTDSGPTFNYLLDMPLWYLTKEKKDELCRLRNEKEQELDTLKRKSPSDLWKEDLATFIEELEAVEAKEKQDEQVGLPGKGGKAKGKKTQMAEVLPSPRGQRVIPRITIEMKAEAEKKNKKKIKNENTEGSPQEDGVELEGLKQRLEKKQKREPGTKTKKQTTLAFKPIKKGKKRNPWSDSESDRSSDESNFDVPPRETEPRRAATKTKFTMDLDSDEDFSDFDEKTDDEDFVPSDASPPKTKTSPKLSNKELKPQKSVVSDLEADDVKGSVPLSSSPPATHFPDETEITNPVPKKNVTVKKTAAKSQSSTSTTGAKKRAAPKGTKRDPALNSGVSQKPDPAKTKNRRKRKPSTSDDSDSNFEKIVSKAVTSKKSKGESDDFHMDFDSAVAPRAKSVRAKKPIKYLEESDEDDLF
# How it was run: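 Topo II (6 units) with 0.25 μg supercoiled pBR322 in cleavage buffer with 5 mM CaCl2; equilibrium at 37 °C for 6 min. Compound added just before religation. Cleavage complex trapped with EDTA, NaCl added to block recleavage, samples put on ice. Religation started with cold MgCl2 (8.5 mM final), stopped with SDS, then 1% agarose electrophoresis.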
# HMEC [4] = assay: Selectivity ratio of IC50 for human HMEC cells to IC50 for A431 cells
# HL-60 [5] = assay: Induction of apoptosis in human HL60 cells assessed as activation of caspase 8 at 2.5 to 10 uM after 24 hrs by Western blotting; format: functional, cell-based
# How it was run: (§1)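 Cells (2×10^5/mL) were exposed to 2.5–10 μM for 24 h, then whole-cell lysates were made. Pro-/cleaved caspase-3, caspase-8, pro-/cleaved caspase-9, PARP (116 kDa full length, 85 kDa fragment) and Bid were probed by Western blot with ECL detection.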
# HMEC [6] = assay: Selectivity ratio of IC50 for human HMEC cells to IC50 for HCT116 cells
# MDA-MB-468 = assay: Selectivity ratio of IC50 for human HMEC cells to IC50 for MDA-MB-468 cells
# HCT-116 [7] = assay: Induction of apoptosis in human HCT116 cells assessed as increase in cleaved PARP levels after 24 hrs by Western blotting; format: functional, cell-based; how it was run: as §1
# HCT-116 [8] = assay: Induction of apoptosis in human HCT116 cells assessed as decrease in procaspase 3 expression after 24 hrs by Western blotting; format: functional, cell-based; how it was run: as §1
# HCT-116 [9] = assay: Cytotoxicity against human HCT116 cells after 72 hrs by SRB assay; format: functional, cell-based; conditions: HCT-116, 72 h
# How it was run: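 Adherent human tumour lines were seeded and exposed in triplicate to graded compound concentrations at 37 °C for 72 h. Growth was read by sulforhodamine B staining. IC50 (50% growth inhibition) was obtained by the Logit method from at least three independent experiments and reported as mean ± SD.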
# MCF7 [10] = assay: Drug resistance index, ratio of IC50 for adriyamycin-resistant human MCF7 cells to IC50 for human MCF7 cells; format: functional
# HL-60 [11] = assay: Induction of apoptosis in human HL60 cells assessed as decrease in procaspase 3 expression after 24 hrs by Western blotting; format: functional, cell-based; how it was run: as §1
# HMEC [12] = assay: Selectivity ratio of IC50 for human HMEC cells to IC50 for Rh30 cells
# HCT-116 [13] = assay: Induction of apoptosis in human HCT116 cells assessed as accumulation at G0/G1 phase at 5 uM after 24 hrs using PI staining based flow cytometric analysis (reference value: 48.77%)
# HL-60 [14] = assay: Induction of DNA damage in human HL60 cells assessed as increased histone H2AX expression after 1 hr by agarose gel electrophoresis; format: functional, cell-based
# [15] = biological target: DNA topoisomerase 2-alpha (Homo sapiens) (UniProt P11388); assay: Inhibition of human topoisomerase 2alpha-mediated unwinding of linearized pBR322 assessed as DNA intercalation at 2 to 50 uM
# How it was run: (§2)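 Unwinding (intercalation) test: EcoRI-linearized pBR322 (0.1 μg) incubated with compound and 2 units T4 DNA ligase in ligase buffer at 22 °C for 30 min. Stopped at 60 °C for 10 min, compound removed by phenol extraction, ligation products resolved on agarose gel.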
# HCT-116 [16] = assay: Induction of apoptosis in human HCT116 cells assessed as accumulation at G2/M phase at 5 uM after 24 hrs using PI staining based flow cytometric analysis (reference value: 24.23%)
# [17] = biological target: DNA topoisomerase 2-alpha (Homo sapiens) (UniProt P11388); assay: Induction of human topoisomerase 2alpha-mediated prestrand-passage DNA cleavage after 6 mins by agarose gel electrophoresis
# How it was run: (§3)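 Supercoiled pBR322 (0.25 μg) was incubated with 6 units of topo II in cleavage buffer containing 5 mM MgCl2 at 37 °C for 6 min; the post-strand-passage reactions also received 1 mM APPNHP. Reactions were stopped with SDS and proteinase K, digested at 50 °C for 30 min, heated to 70 °C, and run on 1% agarose gels.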
# HL-60 [18] = assay: Induction of apoptosis in human HL60 cells assessed as Bid cleavage at 2.5 to 10 uM after 24 hrs by Western blotting; format: functional, cell-based; how it was run: as §1
# HL-60 [19] = assay: Induction of DNA damage in human HL60 cells assessed as increased histone H2AX expression at 20 uM agarose gel electrophoresis; format: functional, cell-based; conditions: TDE = time-dependent effect
# HMEC [20] = assay: Selectivity ratio of IC50 for human HMEC cells to IC50 for SGC7901 cells
# HMEC [21] = assay: Selectivity ratio of IC50 for human HMEC cells to IC50 for Bel7402 cells
# HMEC [22] = assay: Selectivity ratio of IC50 for human HMEC cells to IC50 for SKOV3 cells
# [23] = biological target: DNA topoisomerase 2-alpha (Homo sapiens) (UniProt P11388); assay: Inhibition of human topoisomerase 2alpha-mediated unwinding of linearized pBR322 assessed as DNA intercalation at 8 to 200 uM; how it was run: as §2
# HL-60 [24] = assay: Induction of apoptosis in human HL60 cells assessed as DNA ladder formation after 24 hrs using Annexin-V/PI double-staining by flow cytometric analysis; format: functional, cell-based
# How it was run: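 HL60 cells were treated with 2.5, 5.0, 7.5 or 10.0 μM for 24 h for DNA ladder analysis, representative of three experiments. Apoptotic fractions were measured after 2.5–10 μM for 24 h, or 10 μM over a time course, by Annexin/PI staining and flow cytometry (early plus late apoptotic cells), as mean ± SD of three experiments.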
# HMEC [25] = assay: Selectivity ratio of IC50 for human HMEC cells to IC50 for PC3 cells
# HCT-116 [26] = assay: Induction of apoptosis in human HCT116 cells assessed as activation of caspase 9 at 2.5 to 10 uM after 24 hrs by Western blotting; format: functional, cell-based; how it was run: as §1
# HCT-116 [27] = assay: Induction of apoptosis in human HCT116 cells assessed as accumulation at S phase at 5 uM after 24 hrs using PI staining based flow cytometric analysis (reference value: 27%)
# [28] = biological target: DNA topoisomerase 2-alpha (Homo sapiens) (UniProt P11388); assay: Inhibition of human topoisomerase 2alpha-mediated relaxation of supercoiled pBR322 DNA after 30 mins by agarose gel electrophoresis
# How it was run: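 Supercoiled pBR322 (0.25 μg) incubated with 0.75 unit topo IIα at 37 °C for 30 min. SDS stop. Supercoiled and relaxed forms resolved on 1% agarose/TAE, ethidium bromide stain.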
# [29] = biological target: DNA topoisomerase 2-alpha (Homo sapiens) (UniProt P11388); assay: Induction of human topoisomerase 2alpha-mediated poststrand-passage DNA cleavage after 6 mins by agarose gel electrophoresis; how it was run: as §3
structure (smiles),measurement,setting,value
COC1O[C@H](C)[C@@H](C)c2c(C)c3c(c(O)c21)[C@@H]1O[C@H](C)[C@@H](C)c2c(C)c(O)c([C@H]4O[C@H](C)[C@@H](C)c5c(C)c(O)cc(O)c54)c(c21)O3 (stereo partly specified) [TRICITRINOL B],Ratio IC50,MCF7 [1],2
same,Ratio IC50,HMEC [2],2
same,Ratio IC50,KB,0.94
same,inhibition,[3],Dose-dependent effect
same,Ratio IC50,HMEC [4],2
same,Activity,HL-60 [5],Active
same,Ratio IC50,HMEC [6],2
same,Ratio IC50,MDA-MB-468,2
same,Activity,HCT-116 [7],Dose-dependent effect
same,Activity,HCT-116 [8],Dose-dependent effect
same,IC50,HCT-116 [9],4.82 µM
same,Ratio IC50,MCF7 [10],1.28
same,Activity,HL-60 [11],Dose-dependent effect
same,Ratio IC50,HMEC [12],2
same,Activity,HCT-116 [13],37.52%
same,Activity,HL-60 [14],Dose-dependent effect
same,inhibition,[15],Active
same,Activity,HCT-116 [16],42.06%
same,Activity,[17],Dose-dependent effect
same,Activity,HL-60 [18],Active
same,Activity,HL-60 [19],tde
same,Ratio IC50,HMEC [20],2
same,Ratio IC50,HMEC [21],2
same,Ratio IC50,HMEC [22],2
same,inhibition,[23],Active
same,Activity,HL-60 [24],Dose-dependent effect
same,Ratio IC50,HMEC [25],2
same,Activity,HCT-116 [26],Active
same,Activity,HCT-116 [27],20.42%
same,inhibition,[28],Dose-dependent effect
same,Activity,[29],Dose-dependent effect
